Activity calls are given as the source filed them. The calls are words filed in the database; no cut-off is given here.
Tests used:
OVCAR-4 = assay: Growth inhibition of human OVCAR4 cells incubated for 48 hrs by sulforhodamine B assay; assay type: functional, cell-based
SK-OV-3 = assay: Growth inhibition of human SKOV3 cells incubated for 48 hrs by sulforhodamine B assay; assay type: functional, cell-based
[1] = biological target: CDK2/Cyclin A2 (Homo sapiens) (UniProt P24941+P20248); assay: Inhibition of recombinant human N-terminal GST-tagged CDK2 (M1 to L298 residues)/Cyclin A2 (M1 to L432 residues) expressed in baculovirus infected sf9 cells at 1 uM using Histone H1 as substrate by filter binding assay
In short: (§1)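 Single-point profiling at 1 μM in a 22-kinase panel, performed externally by ProQinase; activity read as residual percent of control.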

NCI-H226 = assay: Growth inhibition of human NCI-H226 cells incubated for 48 hrs by sulforhodamine B assay; assay type: functional, cell-based
DU-145 = assay: Growth inhibition of human DU145 cells incubated for 48 hrs by sulforhodamine B assay; assay type: functional, cell-based
LOX IMVI = assay: Growth inhibition of human LOXIMVI cells incubated for 48 hrs by sulforhodamine B assay; assay type: functional, cell-based
SN12C = assay: Growth inhibition of human SN12C cells incubated for 48 hrs by sulforhodamine B assay; assay type: functional, cell-based
786-0 = assay: Growth inhibition of human 786-0 cells incubated for 48 hrs by sulforhodamine B assay; assay type: functional, cell-based
CCRF-CEM = assay: Growth inhibition of human CCRF-CEM cells incubated for 48 hrs by sulforhodamine B assay; assay type: functional, cell-based
[2] = biological target: T1, Insulin-like growth factor 1 receptor (Homo sapiens, UniProt P08069); assay: Inhibition of IGF1R phosphorylation at Tyr1161 residue in human MCF7 cells at 0.5 uM after 1 hr by immunoblot analysis; assay type: cell-based
T1 sequence (P08069 31-736 limits assumed): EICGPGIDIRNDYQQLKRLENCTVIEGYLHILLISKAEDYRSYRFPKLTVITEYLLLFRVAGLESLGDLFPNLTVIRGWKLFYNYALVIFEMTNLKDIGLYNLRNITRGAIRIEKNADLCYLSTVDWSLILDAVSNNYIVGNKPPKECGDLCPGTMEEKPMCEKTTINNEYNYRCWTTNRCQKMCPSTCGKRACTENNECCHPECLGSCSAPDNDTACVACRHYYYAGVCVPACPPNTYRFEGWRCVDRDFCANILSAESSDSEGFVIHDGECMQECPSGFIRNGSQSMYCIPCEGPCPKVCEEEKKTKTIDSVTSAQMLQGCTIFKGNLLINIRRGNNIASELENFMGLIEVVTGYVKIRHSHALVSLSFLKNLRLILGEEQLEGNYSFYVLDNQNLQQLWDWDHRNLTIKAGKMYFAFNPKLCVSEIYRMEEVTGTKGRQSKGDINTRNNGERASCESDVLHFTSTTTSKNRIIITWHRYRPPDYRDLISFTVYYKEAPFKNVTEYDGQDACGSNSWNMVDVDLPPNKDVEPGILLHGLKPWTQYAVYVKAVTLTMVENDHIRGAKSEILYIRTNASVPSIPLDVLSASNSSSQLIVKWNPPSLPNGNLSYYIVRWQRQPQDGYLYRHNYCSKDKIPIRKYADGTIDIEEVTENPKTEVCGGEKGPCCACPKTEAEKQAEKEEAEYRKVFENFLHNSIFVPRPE
T1 sequence (P08069 741-1367 limits assumed): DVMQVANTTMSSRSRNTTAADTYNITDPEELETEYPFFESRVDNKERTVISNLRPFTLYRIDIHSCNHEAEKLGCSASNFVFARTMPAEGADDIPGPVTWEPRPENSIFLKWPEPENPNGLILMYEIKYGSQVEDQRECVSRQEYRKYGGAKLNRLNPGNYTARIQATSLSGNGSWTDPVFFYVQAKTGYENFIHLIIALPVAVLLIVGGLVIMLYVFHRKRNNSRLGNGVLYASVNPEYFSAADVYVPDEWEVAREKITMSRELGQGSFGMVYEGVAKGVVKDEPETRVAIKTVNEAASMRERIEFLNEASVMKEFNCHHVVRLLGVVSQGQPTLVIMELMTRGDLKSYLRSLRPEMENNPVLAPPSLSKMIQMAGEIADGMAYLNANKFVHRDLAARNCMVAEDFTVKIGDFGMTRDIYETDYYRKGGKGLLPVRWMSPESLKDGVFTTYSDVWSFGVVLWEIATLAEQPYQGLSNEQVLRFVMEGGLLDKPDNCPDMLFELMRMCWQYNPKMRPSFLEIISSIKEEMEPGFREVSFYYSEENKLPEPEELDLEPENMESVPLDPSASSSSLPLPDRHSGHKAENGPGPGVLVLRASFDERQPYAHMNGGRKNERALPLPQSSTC
In short: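 MCF7 (DMEM/10% FBS, 24 h) treated with increasing concentrations for 1 h; 40 μg lysate on 10% SDS-PAGE, probed with p-IGF-1R (Y1161) antibody 1:1000 overnight at 4 °C; β-actin loading control, PI3K inhibitor positive control.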

SK-MEL-5 = assay: Growth inhibition of human SK-MEL-5 cells incubated for 48 hrs by sulforhodamine B assay; assay type: functional, cell-based
[3] = biological target: T1, Insulin-like growth factor 1 receptor; assay: Inhibition of IGF1R in human PANC1 cells assessed as reduction in Akt phosphorylation at Ser473 residue after 24 hrs by immunoblot analysis; assay type: cell-based
In short: (§2)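 Cells in their medium with 10% FBS exposed to rising concentrations for 24 h; whole-cell lysates immunoblotted for p-Akt (S473) and total Akt; PI3K inhibitor at 10 μM as positive control.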

SF-295 = assay: Growth inhibition of human SF295 cells incubated for 48 hrs by sulforhodamine B assay; assay type: functional, cell-based
[4] = biological target: T1, Insulin-like growth factor 1 receptor; assay: Inhibition of IGF1R in human HeLa cells assessed as reduction in Akt phosphorylation at Ser473 residue after 24 hrs by immunoblot analysis; assay type: cell-based; in short: as §2
RXF 393 = assay: Growth inhibition of human RXF393 cells incubated for 48 hrs by sulforhodamine B assay; assay type: functional, cell-based
HOP-62 = assay: Growth inhibition of human HOP62 cells incubated for 48 hrs by sulforhodamine B assay; assay type: functional, cell-based
SNB-75 = assay: Growth inhibition of human SNB75 cells incubated for 48 hrs by sulforhodamine B assay; assay type: functional, cell-based
MDA-MB-435 = assay: Growth inhibition of human MDA-MB-435 cells incubated for 48 hrs by sulforhodamine B assay; assay type: functional, cell-based
HCT-15 = assay: Growth inhibition of human HCT15 cells incubated for 48 hrs by sulforhodamine B assay; assay type: functional, cell-based
[5] = biological target: Cyclin-dependent kinase 2/cyclin E1 (Homo sapiens) (UniProt P24864+P24941); assay: Inhibition of recombinant human N-terminal GST-tagged CDK2 (M1 to L298 residues)/Cyclin E1 (M1 to A395 residues) expressed in sf9 cells at 1 uM using RB-CTF as substrate by filter binding assay; in short: as §1
SF-268 = assay: Growth inhibition of human SF268 cells incubated for 48 hrs by sulforhodamine B assay; assay type: functional, cell-based
[6] = biological target: T1, Insulin-like growth factor 1 receptor; assay: Inhibition of IGF1R in human MCF7 cells assessed as reduction in Akt phosphorylation at Ser473 residue after 24 hrs by immunoblot analysis; assay type: cell-based; in short: as §2
[7] = biological target: T1, Insulin-like growth factor 1 receptor; assay: Inhibition of recombinant human N-terminal GST/His6-tagged IGF1R (M954 to C1367 residues) expressed in sf9 cells assessed as residual activity at 1 uM using Poly(Glu,Tyr)4:1 as substrate by filter binding assay relative to control; in short: as §1
HCC 2998 = assay: Growth inhibition of human HCC2998 cells incubated for 48 hrs by sulforhodamine B assay; assay type: functional, cell-based
[8] = biological target: Cyclin-dependent kinase 4/cyclin D1 (Homo sapiens) (UniProt P11802+P24385); assay: Inhibition of recombinant human N-terminal GST-tagged CDK4 (S4 to E303 residues)/Cyclin D1 (Q4 to I295 residues) expressed in sf9 cells at 1 uM using RB-CTF as substrate by filter binding assay; in short: as §1
CAKI-1 = assay: Growth inhibition of human Caki1 cells incubated for 48 hrs by sulforhodamine B assay; assay type: functional, cell-based
SNB-19 = assay: Growth inhibition of human SNB19 cells incubated for 48 hrs by sulforhodamine B assay; assay type: functional, cell-based
NCI-H522 = assay: Growth inhibition of human NCI-H522 cells incubated for 48 hrs by sulforhodamine B assay; assay type: functional, cell-based
MOLT-4 = assay: Growth inhibition of human MOLT4 cells incubated for 48 hrs by sulforhodamine B assay; assay type: functional, cell-based
HCT-116 = assay: Growth inhibition of human HCT116 cells incubated for 48 hrs by sulforhodamine B assay; assay type: functional, cell-based
HL-60(TB) = assay: Growth inhibition of human HL-60(TB) cells incubated for 48 hrs by sulforhodamine B assay; assay type: functional, cell-based
UO-31 = assay: Growth inhibition of human UO31 cells incubated for 48 hrs by sulforhodamine B assay; assay type: functional, cell-based
In short: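 NCI-60 panel growth inhibition, run by the U.S. National Cancer Institute; GI50 values are means of two test series.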

[9] = biological target: T2, Aurora kinase C (Homo sapiens) (UniProt Q9UQB9); assay: Inhibition of human N-terminal GST-tagged Aurora B (M1 to S27 residues) expressed in sf9 cells at 1 uM using CDC25C-derived peptide as substrate by filter binding assay; in short: as §1
T2 sequence (whole entry): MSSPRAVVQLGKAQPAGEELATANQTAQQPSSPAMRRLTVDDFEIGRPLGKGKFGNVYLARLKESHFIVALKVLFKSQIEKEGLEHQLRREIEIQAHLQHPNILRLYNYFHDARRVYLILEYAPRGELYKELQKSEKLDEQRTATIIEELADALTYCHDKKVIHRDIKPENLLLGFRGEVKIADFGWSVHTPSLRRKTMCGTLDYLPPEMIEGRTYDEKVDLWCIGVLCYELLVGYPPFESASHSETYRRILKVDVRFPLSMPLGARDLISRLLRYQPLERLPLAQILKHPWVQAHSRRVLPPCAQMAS

M14 = assay: Growth inhibition of human M14 cells incubated for 48 hrs by sulforhodamine B assay; assay type: functional, cell-based

## CN1CCN(CCO/N=C2/C(=C3/C(=O)Nc4ccccc43)Nc3ccccc32)CC1
OVCAR-4
  growth inhibition (GI): Active
SK-OV-3
  growth inhibition (GI): Active
[1]
  inhibition: inactive
NCI-H226
  growth inhibition (GI): Active
DU-145
  growth inhibition (GI): Active
LOX IMVI
  growth inhibition (GI): Active
SN12C
  growth inhibition (GI): Active
786-0
  growth inhibition (GI): Active
CCRF-CEM
  growth inhibition (GI): Active
[2]
  inhibition: Active
SK-MEL-5
  growth inhibition (GI): Active
[3]
  inhibition: Dose-dependent effect
SF-295
  growth inhibition (GI): Active
[4]
  inhibition: Dose-dependent effect
RXF 393
  growth inhibition (GI): Active
HOP-62
  growth inhibition (GI): Active
SNB-75
  growth inhibition (GI): Active
MDA-MB-435
  growth inhibition (GI): Active
HCT-15
  growth inhibition (GI): Active
[5]
  inhibition: inactive
SF-268
  growth inhibition (GI): Active
[6]
  inhibition: Dose-dependent effect
[7]
  Activity: 30%
HCC 2998
  growth inhibition (GI): Active
[8]
  inhibition: inactive
CAKI-1
  growth inhibition (GI): Active
SNB-19
  growth inhibition (GI): Active
NCI-H522
  growth inhibition (GI): Active
MOLT-4
  growth inhibition (GI): Active
HCT-116
  growth inhibition (GI): Active
HL-60(TB)
  growth inhibition (GI): Active
UO-31
  growth inhibition (GI): Active
[9]
  inhibition: inactive
M14
  growth inhibition (GI): Active
